Data on 14 molecules can be found in ChEMBL document CHEMBL4270645, “Structure-activity relationship study of hypoxia-activated prodrugs for proteoglycan-targeted chemotherapy in chondrosarcoma” (Eur J Med Chem, 2018).

pIC50, pKd: −log10 of the molar value. Activity calls are given as the source filed them. The rule behind the calls is not given here.

For series [1], the system named is H-EMC-SS. The experiment in a line: Selectivity index, ratio of IC50 for human HEMC-SS cells under normoxic condition to IC50 for human HEMC-SS cells under hypoxic condition. Type of series: functional.
In series [2] the test system is H-EMC-SS. The series can be described thus: Antiproliferative activity against human HEMC-SS cells treated for 24 hrs under normoxic condition followed by compound wash-out and incubated under normoxic condition for 48 hrs by alamar blue assay. It counts as cell-based. In short, it runs like this: (§1)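 HEMC-SS chondrosarcoma cells (DMEM/F12, 10% FCS, gentamicin) seeded 20.10^3/well, adhered overnight; drug dilution series added, final DMSO 0.5%. Exposed 24 h under normoxia (21% O2, 5% CO2, 37°C) or hypoxia (N2, O2<0.3%, 37°C), then washed with PBS and grown 48 h in normoxia. AlamarBlue viability; IC50 = 50% growth inhibition; at least triplicate, mean ± SD.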
(Alamar Blue is a resazurin reagent that responds to reducing activity.)

Series [3] deals with Aggrecan core protein (Bos taurus) (UniProt P13608). The experiment in a line: Binding affinity to bovine articular cartilage aggrecan at 500 uM by SPR analysis. In short, it runs like this:
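Aggrecan immobilised on sensor chip, free sites blocked with 1 M ethanolamine pH 8.5. Primary screen as binding level at 500 µM analyte in HBS-P+ running buffer, 30 µL/min, 600 s association, 200 s dissociation. Response corrected against a flow cell without aggrecan; regeneration with 2 M NaCl, 150 s.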
(SPR reads the build-up and loss of mass on a sensor chip optically.)

The next series deals with Aggrecan core protein (Bos taurus, UniProt P13608). The experiment in a line: Binding affinity to bovine articular cartilage aggrecan by SPR analysis.
Series [4] has as its system H-EMC-SS. The experiment in a line: Antiproliferative activity against human HEMC-SS cells treated for 24 hrs under hypoxic condition followed by compound wash-out and incubated under normoxic condition for 48 hrs by alamar blue assay. It counts as functional, cell-based. In short, it runs like this:
as §1

Series [5] can be described thus: Prodrug activation in pH 7.4 PBS buffer assessed as 15 to 25 ug/ml Escherichia coli nitroreductase-mediated bis(2-chloroethyl)phosphoramidate anion formation by measuring half life at 37 degC in presence of NADPH by RP-HPLC analysis. The settings on record: isolated protein. Put shortly: (§2)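 Recombinant E. coli nitroreductase (final 25 or 15 µg/mL) with prodrug 17 µM and NADPH 0.9 mM final, in 10 mM sodium phosphate pH 7.4, 37°C. Aliquots over 2 h run on C18 RP-HPLC; remaining prodrug from peak area at 322 nm. Enzyme-free NADPH controls run in parallel.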

A short description of series [6]: Prodrug activation in 3 equiv sodium dithionite/CH3CN,/cacodylate buffer at pH 7.4 assessed as bis(2-chloroethyl)phosphoramidate anion formation by measuring half life at 37 degC by 31P NMR analysis. It counts as physicochemical. In short, it runs like this: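 Incubation with 3 equiv sodium dithionite in CH3CN/0.1 M cacodylate buffer pH 7.4, probe at 37°C. 31P NMR spectra over 24 h against coaxial Ph3PO reference (26 ppm). Parent loss and phosphoramidate anion formation quantified from peak areas; average of two runs.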

Series [7] can be described thus: Chemical stability in pH 7.4 sodium phosphate buffer assessed as drug metabolism at 17 uM at 37 degC after 24 hrs by RP-HPLC analysis. Type of series: physicochemical. The settings on record: read-out: Drug metabolism. In short, it runs like this:
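Prodrug at 17 µM in 10 mM sodium phosphate pH 7.4 with 0.13% DMSO, 37°C. Aliquots over 24 h run directly on C18 RP-HPLC (H2O/ACN gradient with 15 mM TFA). Remaining prodrug calculated from peak area at 322 nm.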

A short description of series [8]: Chemical stability in 3 equiv sodium dithionite/CH3CN,/cacodylate buffer at pH 7.4 at 37 degC after 24 hrs by 31P NMR analysis. It counts as physicochemical. The settings on record: pH 7.4, 24 h.
Series [9] can be described thus: Stability in rabbit plasma at 37 degC after 24 hrs by 31P NMR analysis. It counts as ADME, cell-free, Oryctolagus cuniculus. Put shortly:
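Heparinised rabbit blood centrifuged (4°C, 1300 g, 10 min) to give plasma. About 10 mg prodrug in 90 µL CH3CN plus 330 µL plasma, followed by 31P NMR at 37°C over 24 h; peak areas, average of two runs.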

The nature of series [10]: Prodrug activation in pH 7.4 PBS buffer assessed as 15 ug/ml Escherichia coli nitroreductase-mediated corresponding phosphoramidate anion formation by measuring half life at 37 degC in presence of NADPH by RP-HPLC analysis. The conditions noted are these: isolated protein. Put shortly: as §2
Series [11] is described as follows: Prodrug activation in pH 7.4 PBS buffer assessed as 25 ug/ml Escherichia coli nitroreductase-mediated corresponding phosphoramidate anion formation by measuring half life at 37 degC in presence of NADPH by RP-HPLC analysis. The settings on record: isolated protein. In short, it runs like this: as §2

Sequence of Aggrecan core protein (Bos taurus) (P13608 whole entry): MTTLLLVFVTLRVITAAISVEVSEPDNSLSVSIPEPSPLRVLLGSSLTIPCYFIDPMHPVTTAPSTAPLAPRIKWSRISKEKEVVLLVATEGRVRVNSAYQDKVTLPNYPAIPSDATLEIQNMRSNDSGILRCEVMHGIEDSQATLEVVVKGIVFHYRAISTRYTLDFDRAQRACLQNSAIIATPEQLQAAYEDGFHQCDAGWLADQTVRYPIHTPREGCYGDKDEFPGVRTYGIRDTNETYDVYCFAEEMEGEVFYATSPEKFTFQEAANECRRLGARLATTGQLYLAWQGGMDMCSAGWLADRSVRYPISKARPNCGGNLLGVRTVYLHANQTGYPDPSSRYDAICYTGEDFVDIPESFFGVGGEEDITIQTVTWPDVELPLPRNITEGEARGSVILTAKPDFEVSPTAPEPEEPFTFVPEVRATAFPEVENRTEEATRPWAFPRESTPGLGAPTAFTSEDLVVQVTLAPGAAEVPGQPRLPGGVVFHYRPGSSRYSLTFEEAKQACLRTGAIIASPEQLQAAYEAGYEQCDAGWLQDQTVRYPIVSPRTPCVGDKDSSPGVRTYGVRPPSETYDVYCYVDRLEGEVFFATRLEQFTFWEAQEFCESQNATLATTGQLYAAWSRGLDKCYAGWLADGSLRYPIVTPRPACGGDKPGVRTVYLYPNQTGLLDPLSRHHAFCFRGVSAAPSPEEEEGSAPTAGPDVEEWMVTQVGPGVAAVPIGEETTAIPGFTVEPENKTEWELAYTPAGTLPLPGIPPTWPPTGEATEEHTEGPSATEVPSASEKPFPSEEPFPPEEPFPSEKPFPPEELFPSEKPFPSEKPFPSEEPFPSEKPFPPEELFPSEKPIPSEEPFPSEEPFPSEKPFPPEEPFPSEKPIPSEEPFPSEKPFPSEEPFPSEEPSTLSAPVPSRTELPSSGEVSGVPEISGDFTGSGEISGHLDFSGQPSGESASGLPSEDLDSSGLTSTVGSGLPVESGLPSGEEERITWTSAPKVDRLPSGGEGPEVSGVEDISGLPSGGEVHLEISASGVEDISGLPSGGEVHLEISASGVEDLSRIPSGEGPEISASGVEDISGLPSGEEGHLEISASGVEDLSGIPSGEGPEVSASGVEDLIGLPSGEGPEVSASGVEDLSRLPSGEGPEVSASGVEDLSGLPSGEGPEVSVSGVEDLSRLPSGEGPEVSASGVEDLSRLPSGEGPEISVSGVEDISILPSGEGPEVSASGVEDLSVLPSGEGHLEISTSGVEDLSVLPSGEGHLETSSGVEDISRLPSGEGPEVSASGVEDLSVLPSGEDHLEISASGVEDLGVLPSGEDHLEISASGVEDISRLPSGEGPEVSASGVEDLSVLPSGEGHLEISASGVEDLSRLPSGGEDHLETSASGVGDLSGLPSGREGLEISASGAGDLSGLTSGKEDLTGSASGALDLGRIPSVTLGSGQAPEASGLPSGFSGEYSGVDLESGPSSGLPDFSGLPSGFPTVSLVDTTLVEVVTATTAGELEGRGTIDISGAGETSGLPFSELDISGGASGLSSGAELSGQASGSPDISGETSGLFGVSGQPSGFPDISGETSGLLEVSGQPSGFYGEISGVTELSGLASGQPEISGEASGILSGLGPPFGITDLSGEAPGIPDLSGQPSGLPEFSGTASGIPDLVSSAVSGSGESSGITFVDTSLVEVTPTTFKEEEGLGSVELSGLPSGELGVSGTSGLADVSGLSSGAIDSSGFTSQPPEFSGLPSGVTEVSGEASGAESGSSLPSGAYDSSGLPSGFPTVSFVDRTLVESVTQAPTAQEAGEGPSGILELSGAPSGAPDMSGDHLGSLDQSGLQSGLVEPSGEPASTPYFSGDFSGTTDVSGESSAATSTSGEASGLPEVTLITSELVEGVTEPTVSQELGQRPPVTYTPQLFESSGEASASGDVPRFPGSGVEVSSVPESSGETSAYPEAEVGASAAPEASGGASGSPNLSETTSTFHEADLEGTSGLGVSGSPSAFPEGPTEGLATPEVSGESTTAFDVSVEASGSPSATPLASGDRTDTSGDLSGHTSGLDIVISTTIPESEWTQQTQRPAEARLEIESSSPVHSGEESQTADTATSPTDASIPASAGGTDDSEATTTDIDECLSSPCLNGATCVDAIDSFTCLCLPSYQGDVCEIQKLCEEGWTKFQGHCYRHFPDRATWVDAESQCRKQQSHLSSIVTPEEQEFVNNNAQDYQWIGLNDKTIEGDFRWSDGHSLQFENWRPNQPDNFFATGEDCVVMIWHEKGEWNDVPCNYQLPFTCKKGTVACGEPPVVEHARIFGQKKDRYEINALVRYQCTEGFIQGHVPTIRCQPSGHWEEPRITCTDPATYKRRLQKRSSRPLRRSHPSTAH
Sequence of Aggrecan core protein (P13608 whole entry): as above

With `Cn1c(COP(=O)(NCC[N+](C)(C)Cc2ccccc2)N(CCCl)CCCl)cnc1[N+](=O)[O-].[I-]` (stereo not drawn), the “Ratio IC50” value in the series with H-EMC-SS [1] came out at 6. In addition, the pIC50 with H-EMC-SS [2] was 5.19; in the series on H-EMC-SS [4] it was 5.96. In addition, the outcome in series [3] was Active. For the same molecule, the pKd at Aggrecan core protein is 2.54.
Regarding `CC[N+](C)(CCCNP(=O)(OCc1cnc([N+](=O)[O-])n1C)N(CCCl)CCCl)Cc1ccccc1.[I-]` (stereo not drawn), the “Ratio IC50” value with H-EMC-SS [1] came to 10. Moreover, the pIC50 in the series on H-EMC-SS [2] is 4.68; in the series on H-EMC-SS [4], 5.68.
`Cn1c(COP(=O)(NCCCCC[N+](C)(C)C)N(CCCl)CCCl)cnc1[N+](=O)[O-].[I-]` (stereo not drawn): the “Ratio IC50” value in the series with H-EMC-SS [1] stood at 11. For the same molecule, the values for the pIC50 with H-EMC-SS [2] and in the series on H-EMC-SS [4] were 4.59 and 5.62, respectively. Besides, the outcome in series [3] was Active. The pKd at Aggrecan core protein is 2.37.
With `CC[N+](CC)(CC)CCCNP(=O)(OCc1cnc([N+](=O)[O-])n1C)N(CCCl)CCCl.[I-]` (stereo not drawn), in the series with H-EMC-SS [1], the “Ratio IC50” value is 7. Further, the pIC50 with H-EMC-SS [2] was 5.01; in the series on H-EMC-SS [4], 5.85. For the same molecule, the outcome in series [3] was Active. On Aggrecan core protein, this molecule gave a negative-log Kd (pKd) of 2.46.
As to `Cn1c(COP(=O)(NCCCC[N+](C)(C)Cc2ccccc2)N(CCCl)CCCl)cnc1[N+](=O)[O-].[I-]` (stereo not drawn), in the series on H-EMC-SS [1], the “Ratio IC50” value was determined as 10. Besides, the pIC50 in the series on H-EMC-SS [2] is 4.74; in the series with H-EMC-SS [4], 5.74. In addition, the outcome in series [3] was Active. This molecule showed a pKd on Aggrecan core protein of 2.28.
On to `CC[N+](C)(CCCCCNP(=O)(OCc1cnc([N+](=O)[O-])n1C)N(CCCl)CCCl)Cc1ccccc1.[I-]` (stereo not drawn), for which the “Ratio IC50” value in the series with H-EMC-SS [1] is on record as 16. In addition, the results for the negative-log IC50 (pIC50) in the series with H-EMC-SS [2] and in the series on H-EMC-SS [4] were 4.89 and 6.10, respectively. Also, in [3], the outcome was Active. The pKd on Aggrecan core protein was 2.46.
Take `Cn1c(COP(=O)(NCCCCC[N+](C)(C)Cc2ccccc2)N(CCCl)CCCl)cnc1[N+](=O)[O-].[I-]` (stereo not drawn): in the series with H-EMC-SS [1], the “Ratio IC50” value was 10. Besides, the pIC50 with H-EMC-SS [2] is 4.54; in the series on H-EMC-SS [4], 5.55. Besides, the result in [3] was Active. For the same molecule, on Aggrecan core protein, the pKd was 2.59.
As for `CC[N+](C)(C)CCCCCNP(=O)(OCc1cnc([N+](=O)[O-])n1C)N(CCCl)CCCl.[I-]` (stereo not drawn), in the series on H-EMC-SS [1], the “Ratio IC50” value was 11. For the same molecule, the figures for the pIC50 with H-EMC-SS [2] and in the series with H-EMC-SS [4] were 4.80 and 5.82, respectively. For the same molecule, the outcome in series [3] was Active. This molecule gave a pKd on Aggrecan core protein of 2.45.
For the molecule `CC[N+](C)(CC)CCCCNP(=O)(OCc1cnc([N+](=O)[O-])n1C)N(CCCl)CCCl.[I-]` (stereo not drawn), in the series on H-EMC-SS [1], the “Ratio IC50” value turned out to be 6. Also, the pIC50 with H-EMC-SS [2] is 4.87; with H-EMC-SS [4] it was 5.62. Moreover, the result in series [3] was Active. At Aggrecan core protein, this molecule gave a pKd of 2.30.
Take `Cn1c(COP(=O)(NCCC[N+](C)(C)Cc2ccccc2)N(CCCl)CCCl)cnc1[N+](=O)[O-].[I-]` (stereo not drawn): in the series with H-EMC-SS [1], the “Ratio IC50” value worked out at 14. Further, the pIC50 is 5.27 in the series with H-EMC-SS [2] and 6.40 in the series on H-EMC-SS [4]. Further, in [3], the outcome was Active. Also, the pKd at Aggrecan core protein was 2.52.
For `Cn1c(COP(=O)(NCCBr)NCCBr)cnc1[N+](=O)[O-]` [EVOFOSFAMIDE], the “Ratio IC50” value with H-EMC-SS [1] was 23. Further, the figures for the negative logarithm of the IC50 (pIC50) with H-EMC-SS [2] and with H-EMC-SS [4] were 5.54 and 6.89, respectively.
In the case of `CC[N+](C)(C)CCCCNP(=O)(OCc1cnc([N+](=O)[O-])n1C)N(CCCl)CCCl.[I-]` (stereo not drawn), in the series on H-EMC-SS [1], the “Ratio IC50” value is listed as 7. Moreover, the pIC50 is 4.99 in the series with H-EMC-SS [2] and 5.82 in the series on H-EMC-SS [4]. Besides, in series [3], the result was Active. This molecule gave a pKd on Aggrecan core protein of 2.69.
As for `CC[N+](C)(CCCCNP(=O)(OCc1cnc([N+](=O)[O-])n1C)N(CCCl)CCCl)Cc1ccccc1.[I-]` (stereo not drawn), in the series on H-EMC-SS [1], the “Ratio IC50” value is recorded as 24. In addition, the pIC50 in the series on H-EMC-SS [2] was 4.39; in the series on H-EMC-SS [4] it was 5.77. Further, the t1/2 in [5] is given as < 1 min; in [6], < 2 min. For the same molecule, the outcome in series [3] was Active. In addition, the degraded at 24 h, 17 µM in series [7] was < 5%. Further, the Stability result in series [8] and in [9] was “Stable” in each case. The same molecule gave a pKd on Aggrecan core protein of 2.68.
Consider `Cn1c(COP(=O)(NCCC[N+](C)(C)C)N(CCCl)CCCl)cnc1[N+](=O)[O-].[I-]` (stereo not drawn), for which the t1/2 in series [10] is on record as 15 min; in series [11], 5 min. The “Ratio IC50” value with H-EMC-SS [1] came to 7. Also, the negative logarithm of the IC50 (pIC50) in the series on H-EMC-SS [2] was 4.53; with H-EMC-SS [4] it was 5.37. Moreover, the outcome in [3] was Active. This molecule had a pKd on Aggrecan core protein of 2.89.

As usually defined, the pIC50 is the IC50 on a negative log10 scale, so that one unit is a factor of ten. As a reminder, the pKd is the Kd on a negative log10 scale, so that one unit is a factor of ten. Read a high pKd as a small Kd.
